Experimental data as given in ChEMBL document CHEMBL1135498, “Pyrazole urea-based inhibitors of p38 MAP kinase: from lead compound to clinical candidate” (J Med Chem, 2002).
Each block holds one molecule with its values, some of them ahead of it. The source made the active and inactive calls. The rule behind the calls is not given here.

Tests used:
Mus musculus [1] = assay: In vivo inhibition of LPS-stimulated TNF-alpha in mouse at 100 mg/kg peroral dose; NS = Not significant.; type: functional, organism-based; design: dose 100 mg/kg
Procedure, shortened: (§1)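 Female Balb/c mice (~20 g) received compound or vehicle orally in cremophor about 30 min before an i.v. challenge of E. coli 0111:B4 LPS (1.0 μg/mouse) plus D-gal (50 mg/kg) in pyrogen-free saline. One hour after challenge, the mice were bled by cardiac puncture. Serum TNF-α was measured by ELISA in duplicate, and compound levels by HPLC.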

[2] = Plasma level of compound was measured after 90 min post dose in mouse.; type: ADME, organism-based; settings: read-out: Plasma level; procedure, shortened: as §1
Mus musculus [3] = assay: In vivo inhibition of LPS-stimulated TNF-alpha in mouse at 100 mg/kg peroral dose; type: functional; settings: route oral
Procedure, shortened: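 Female Balb/c mice (~20 g) dosed orally in cremophor ~30 min before iv LPS (E. coli 0111:B4, 1.0 μg/mouse) plus D-gal (50 mg/kg) in pyrogen-free saline. Blood taken by cardiac puncture 1 h after challenge; serum TNF-α by ELISA in duplicate; serum compound levels by HPLC.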

[4] = Plasma level of compound was measured after 90 min post dose in mouse; type: ADME, organism-based; settings: read-out: Plasma level; procedure, shortened: as §1
MAP kinase p38 = MAP kinase p38 (Homo sapiens, UniProt O15264+Q15759+Q16539+P53778); assay: Binding affinity against human Mitogen-activated protein kinase p38; type: protein assay
Procedure, shortened: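 Inhibitor at two concentrations (typically 1 and 0.1 μM, verified by HPLC); 60 min room temperature; excitation 332 nm, emission 420 nm. Duplicates; all points fit to equilibrium binding equation for Kd.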

[5] = Bioavailability was measured after oral dosing at 10 mg/kg in female BALB/c mice(100% PEG400); type: ADME, organism-based; settings: mouse, in vivo, read-out: Bioavailabiility
[6] = Bioavailability was measured after oral dosing at 10 mg/kg in male cynomolgus monkey (100% PEG400); type: ADME, organism-based, Macaca fascicularis; settings: in vivo, read-out: Bioavailabiility
[7] = Half life was measured after intravenous dosing at 1 mg/kg in female BALB/c mice(70% PEG400); type: ADME, organism-based; design: dose 1 mg/kg, route intravenous; settings: mouse, in vivo
[8] = Vss was measured after intravenous dosing at 1 mg/kg in female BALB/c mice(70% PEG400); type: ADME, organism-based; design: dose 1 mg/kg, route intravenous; settings: mouse, in vivo, read-out: Vss
[9] = Vss was measured after intravenous dosing at 1 mg/kg in male cynomolgus monkey (70% PEG400); type: ADME, organism-based, Macaca fascicularis; design: dose 1 mg/kg, route intravenous; settings: in vivo, read-out: Vss
[10] = Maximum plasma conc. was measured after oral dosing at 10 mg/kg in female BALB/c mice(100% PEG400); type: ADME, organism-based; design: dose 10 mg/kg, route oral; settings: mouse
[11] = Half-life was measured after intravenous dosing at 1 mg/kg in male cynomolgus monkey (70% PEG400); type: ADME, organism-based, Macaca fascicularis; design: dose 1 mg/kg, route intravenous; settings: in vivo
[12] = Maximum conc. (Cmax) was measured after oral dosing at 10 mg/kg in male cynomolgus monkey (100% PEG400); type: ADME, organism-based, Macaca fascicularis; design: dose 10 mg/kg, route oral; settings: in vivo
[13] = Maximum time (Tmax) was measured after oral dosing at 10 mg/kg in female BALB/c mice(100% PEG400); type: ADME, organism-based; design: dose 10 mg/kg, route oral; settings: mouse, in vivo
[14] = Maximum time (Tmax) was measured after oral dosing at 10 mg/kg in male cynomolgus monkey (100% PEG400); type: ADME, organism-based, Macaca fascicularis; design: dose 10 mg/kg, route oral; settings: in vivo
[15] = Plasma clearance (CL) was measured after intravenous dosing at 1 mg/kg in female BALB/c mice(70% PEG400); type: ADME, organism-based; design: dose 1 mg/kg, route intravenous; settings: mouse
[16] = Plasma clearance was measured after intravenous dosing at 1 mg/kg in male cynomolgus monkey (70% PEG400); type: ADME, organism-based, Macaca fascicularis; design: dose 1 mg/kg, route intravenous
[17] = biological target: Receptor tyrosine-protein kinase erbB-2 (Homo sapiens, UniProt P04626); assay: Selectivity against HER2 kinase
Receptor tyrosine-protein kinase erbB-2, sequence (P04626 whole entry): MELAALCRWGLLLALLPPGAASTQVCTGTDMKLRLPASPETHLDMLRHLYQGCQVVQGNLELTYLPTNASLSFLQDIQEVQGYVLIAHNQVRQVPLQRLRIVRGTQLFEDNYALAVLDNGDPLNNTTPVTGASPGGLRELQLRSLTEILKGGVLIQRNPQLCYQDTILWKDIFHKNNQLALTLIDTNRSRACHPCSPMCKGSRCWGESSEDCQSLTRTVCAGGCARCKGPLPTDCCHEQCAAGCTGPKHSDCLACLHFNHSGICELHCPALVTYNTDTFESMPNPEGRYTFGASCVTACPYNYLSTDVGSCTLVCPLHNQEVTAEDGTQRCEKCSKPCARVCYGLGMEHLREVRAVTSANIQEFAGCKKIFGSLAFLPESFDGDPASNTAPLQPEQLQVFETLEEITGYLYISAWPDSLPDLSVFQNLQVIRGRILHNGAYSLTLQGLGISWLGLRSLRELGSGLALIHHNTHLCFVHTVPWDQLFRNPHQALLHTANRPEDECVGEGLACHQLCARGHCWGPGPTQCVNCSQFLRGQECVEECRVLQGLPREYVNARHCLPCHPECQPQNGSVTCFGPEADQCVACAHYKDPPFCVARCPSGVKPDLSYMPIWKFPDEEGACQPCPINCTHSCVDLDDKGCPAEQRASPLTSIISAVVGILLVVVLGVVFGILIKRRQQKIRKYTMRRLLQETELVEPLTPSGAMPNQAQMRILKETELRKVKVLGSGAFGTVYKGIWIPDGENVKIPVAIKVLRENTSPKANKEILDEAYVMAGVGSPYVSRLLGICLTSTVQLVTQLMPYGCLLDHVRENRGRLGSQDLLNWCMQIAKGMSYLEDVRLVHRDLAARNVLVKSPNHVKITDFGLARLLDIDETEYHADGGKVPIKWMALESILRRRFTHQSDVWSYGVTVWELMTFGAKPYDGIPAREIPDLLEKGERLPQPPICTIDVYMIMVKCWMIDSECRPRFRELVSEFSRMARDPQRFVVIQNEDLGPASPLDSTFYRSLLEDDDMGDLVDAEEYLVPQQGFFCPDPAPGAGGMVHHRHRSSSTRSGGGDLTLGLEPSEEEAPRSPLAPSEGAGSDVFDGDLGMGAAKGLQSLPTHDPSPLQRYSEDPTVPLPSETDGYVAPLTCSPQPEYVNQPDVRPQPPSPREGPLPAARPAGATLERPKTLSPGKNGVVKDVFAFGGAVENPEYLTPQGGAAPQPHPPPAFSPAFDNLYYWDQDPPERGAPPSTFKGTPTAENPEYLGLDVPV

[18] = Selectivity against Protein kinase C alpha, Protein kinase C beta, Protein kinase C gamma
[19] = biological target: cAMP-dependent protein kinase (PKA) (Homo sapiens, UniProt P22694+P17612+P22612); assay: Selectivity against Protein kinase A (PKA); type: protein assay

Compound: CC(C)(C)c1cc(NC(=O)Nc2ccccc2)n(-c2ccccc2)n1
NS (Mus musculus [1]): inactive | concentration at 1.5 h [2]: 100 ng/mL

Compound: Cc1ccc(-n2nc(C(C)(C)C)cc2NC(=O)Nc2ccccc2)cc1
inhibition in vivo at 100 mg/kg (Mus musculus [3]): 67% | concentration at 1.5 h [4]: 11000 ng/mL

Compound: Cc1ccc(-n2nc(C(C)(C)C)cc2NC(=O)Nc2ccccc2F)cc1
inhibition in vivo at 100 mg/kg (Mus musculus [3]): 90% | concentration at 1.5 h [2]: 51000 ng/mL

Next, values leading:

Kd (MAP kinase p38): 0.001 µM
Compound: Cc1ccc(-n2nc(C(C)(C)C)cc2NC(=O)Nc2cccc3ccccc23)cc1

bioavailability [5]: 23% | bioavailability [6]: 80% | half-life [7]: 2.6 h | Vd [8]: 0.07 L/kg | Vd [9]: 1.9 L/kg | Cmax [10]: 27000 ng/mL | half-life [11]: 1.6 h | Cmax [12]: 1700 ng/mL | Tmax [13]: 1 h | Tmax [14]: 3 h | clearance [15]: 0.33 mL/min/kg | clearance [16]: 14.4 mL/min/kg | IC50 [17]: > 20 µM | IC50 [18]: > 20 µM | IC50 [19]: > 20 µM
Compound: Cc1ccc(-n2nc(C(C)(C)C)cc2NC(=O)Nc2ccc(OCCN3CCOCC3)c3ccccc23)cc1 [DORAMAPIMOD]
